Measured values from article PMC5063151 (Chemmedchem, 2015).

Columns and labels:
VEGF11−109 (VEGF) = test: STD and WaterLOGSY ligand-observed NMR binding experiments; conditions: STD, 1 mM baicalin, 10 μM VEGF, 298 K
In short: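 Ligand‑observed STD and WaterLOGSY were run with 10 μM VEGF and 0.5 or 1 mM test compound in 25 mM sodium phosphate pH 7.0, 50 mM NaCl, […], at 37, 25 or 5 °C on 600/500 MHz spectrometers. On‑resonance saturation targeted the aliphatic protein region (STD) or the water signal (WaterLOGSY). Binding was judged from ligand STD/WaterLOGSY signals.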

[1] = system: VEGF (v107 / receptor binding site); test: STD competition assay with peptide v107; conditions: 1 mM baicalin, 10 μM VEGF, 298 K, 50 and 100 μM v107
[2] = target: T1, methyl‐13C‐Met‐labeled VEGF (Homo sapiens, UniProt P15692); test: Protein-observed CSP with methyl‐13C‐Met‐labeled VEGF; type: binding
T1 sequence (P15692 217-315): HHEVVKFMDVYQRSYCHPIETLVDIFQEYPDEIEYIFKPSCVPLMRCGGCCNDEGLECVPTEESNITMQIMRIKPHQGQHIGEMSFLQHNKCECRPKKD
In short: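 Methyl‑13C‑Met‑labeled VEGF at 30 μM in 25 mM sodium phosphate pH 7.0, 50 mM NaCl, 10% D2O, usually at 45 °C. 1H–13C HSQC used 256×96 points with 8 scans per increment. 13C‑decoupled‑13C‑filtered 1D 1H spectra used 2048 points and 128 scans. KD came from ligand‑titration chemical shift perturbations.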

## O=C(O)[C@H]1O[C@@H](Oc2cc3oc(-c4ccccc4)cc(=O)c3c(O)c2O)[C@H](O)[C@@H](O)[C@@H]1O [baicalin]
VEGF11−109 (VEGF)
  Binding of isolated compound to VEGF: able to bind VEGF
[1]
  STD competition with v107 (reduction of ligand STD signals): baicalin and v107 compete for the same binding site

## O=c1c(O[C@@H]2O[C@H](CO)[C@@H](O)[C@H](O)[C@H]2O)c(-c2ccc(O)c(O)c2)oc2cc(O)cc(O)c12 [quercetin‐3‐β‐glucoside]
[2]; baicalin‐related flavonoids of Figure 7 a
  Methionine perturbations on 13C‐filtered‐13C‐decoupled 1H NMR spectra of VEGF: induced methionine perturbations

## &D‐Pro‐Trp‐Glu‐D‐Pro‐Trp‐Glu& (head to tail)
[2]; CSP titration, methyl‐13C‐Met‐labeled VEGF
  VEGF binding affinity from titration experiments: low‐millimolar range
